Results from different studies.
Each line is one published result; the experiments were not run side by side.

The cell death of `O=C(Nc1ccc(Oc2nnc(-c3ccc(Cl)cc3)c3ccccc23)cc1)c1cccc([N+](=O)[O-])c1` is reported as 93.8% (HepG2; cell growth or viability; MTT; 10 µM).
`CCOC(=O)c1nn(-c2cccc(Cl)c2)/c(=N/N=C(\C)c2ccc(NC(=O)c3ccc(Cl)cc3)cc2)s1` has a viability of 2.59% (HepG2; cell growth or viability; MTT; 5 µM).
With `C=CC(=O)NC1CCN(c2ncc3ncnc(Nc4ccc(Oc5ccc6c(c5)ncn6C)c(C)c4)c3n2)CC1` the EC50 was 0.0743 µM (SH-10-TC; cell growth or viability).
For `CC(C)(C)c1cnc(CSc2cnc(NC(=O)C3CCN(CCCCCCCCSc4cccc5c4C(=O)N(C4CCC(=O)NC4=O)C5=O)CC3)s2)o1` (stereo not drawn), the viability was 10.7% (HH; cell growth or viability; CCK-8; 0.2 µM).
The viability of `CC(=NNC(=O)c1ccc(N)cc1)c1ccc(Nc2nnc(-c3ccc(Cl)cc3)c3ccccc23)cc1` is reported as 98.2% (HepG2; cell growth or viability; MTT; 0.312 µM; 24 h).
For `CC(=O)c1nn(-c2ccccc2Cl)/c(=N/N=C(\C)c2ccc(NC(=O)c3ccccc3)cc2)s1`, the viability was 30.2% (HepG2; cell growth or viability; MTT; 0.156 µM).
The IC50 of `Cc1cc(C)n(C(C(=O)OC(C)C)n2nc(C)cc2C)n1` is reported as over 50 µM (A-431; cell growth or viability; MTT; 72 h).
For `CC(C)(C)c1cnc(CSc2cnc(NC(=O)C3CCN(C(=O)COCCOCCSc4cccc5c4C(=O)N(C4CCC(=O)NC4=O)C5=O)CC3)s2)o1` (stereo not drawn), the viability was 92.9% (HH; cell growth or viability; CCK-8; 0.25 µM).
The IC50 of `O=C(Nc1ccccc1)Nc1cc(Br)cc(C(F)(F)F)c1` is reported as 8.01 µM (LAD2; degranulation).
With `Nc1ncnc2c1c(/C=C/C(=O)O)nn2CC1CCCC1` the EC50 was over 30 µM (OE33; cell growth or viability; resazurin; 5 days).
With `O=C(Nc1ccc(Oc2nnc(-c3ccc(Cl)cc3)c3ccccc23)cc1)c1ccccc1` the viability was 3.4% (HepG2; cell growth or viability; MTT; 2.5 µM; 24 h).
`CNc1ncc2c(/C=C/C(=O)N3CCC(OC)CC3)nn(C(C)C)c2n1` has an EC50 of 13.1 µM (OE33; cell growth or viability; resazurin; 5 days).
`CC(C)(C)c1cnc(CSc2cnc(NC(=O)C3CCN(CCCCCCCCSc4cccc5c4CN(C4CCC(=O)NC4=O)C5=O)CC3)s2)o1` (stereo not drawn) gave a viability of 90.8% (HH; cell growth or viability; CCK-8; 50 nM).
The EC50 of `CNc1ncc2c(/C=C/C(=O)N3CCC(C)CC3)nn(CC3CCCC3)c2n1` is reported as over 30 µM (OE33; cell growth or viability; resazurin; 5 days).
`CC(=NNC(=O)c1cccnc1)c1ccc(Nc2nnc(-c3ccc(Cl)cc3)c3ccccc23)cc1` has a viability of 6.93% (HepG2; cell growth or viability; MTT; 2.5 µM; 24 h).
With `CNc1ncc2c(/C=C/C(=O)N3CCC(OC)CC3)nn(Cc3ccc(OC)cc3)c2n1` the EC50 was 1.63 µM (OE33; cell growth or viability; resazurin; 5 days).
With `CC(C)(C)c1cnc(CSc2cnc(NC(=O)C3CCN(C(=O)CCCSc4cccc5c4C(=O)N(C4CCC(=O)NC4=O)C5=O)CC3)s2)o1` (stereo not drawn) the viability was 96.7% (HH; cell growth or viability; CCK-8; 0.2 µM).
With `CC(=NNC(=S)Nc1ccccc1)c1ccc(Nc2nnc(-c3ccc(Cl)cc3)c3ccccc23)cc1` the cell death was 95.1% (HepG2; cell growth or viability; MTT; 5 µM).
The EC50 of `COC1CCN(C(=O)/C=C/c2nn(CC3CCCC3)c3ncnc(N)c23)CC1` is reported as over 30 µM (OE33; cell growth or viability; resazurin; 5 days).
For `CC(=O)Nc1ccc(Oc2nnc(-c3ccc(Cl)cc3)c3ccccc23)cc1`, the cell death was 88.3% (HepG2; cell growth or viability; MTT; 0.625 µM).
With `CNc1ncc2c(/C=C/C(=O)N3CCC(N(C)C)CC3)nn(CC3CCCC3)c2n1` the EC50 was 15 µM (OE33; cell growth or viability; resazurin; 5 days).
